An excerpt weighted towards active compounds, which were near 1.4% of everything screened.
IDE inh = cellular human IDE inhibition; HEK cells, FAbetaB cleavage, fluorescence polarization; inhibition, % at 5.59 µM; 320,000 tested, 0.41% active; AID 434962;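 active means percent inhibition above the average of all tested compounds plus 3 SD, set per screening campaign, cut at about 16% in these data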;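 further: IDE supplied by intact live HEK cells; FP after avidin binding of uncleaved biotin substrate so inhibition keeps polarization high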
CSN inh = CSN deneddylation inhibition | Q92905 | Purified CSN, SCF-Nedd8-OG deneddylation, fluorescence polarization | inhibition, % at 12.5 µM | 360,000 tested, 0.38% active | AID 651999;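 active means pattern-corrected inhibition above about 35%, with an unprinted fluorescence ratio check between 0.5 and 1.5, limit read from the data, passing the limit was not always enough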
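Assay system: purified human Csn5 enzyme expressed in HEK293T cells; Input: 0.24 nM Csn5 enzyme, final concentration; Reagent: 10 nM SCFSkp2-Nedd8OG; Compound dosing: 12.5 µM single point; Times: reaction 90 min, room temperature; Technique: fluorescence polarization readout.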
TPT1 inh = C. albicans TPT1 enzyme inhibition | recombinant caTPT1, FP RNA substrate dephosphorylation | inhibition, % at 5 µM | 300,000 tested, 0.81% active | AID 1962;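 active means inhibition above the mean of all tested compounds plus 3 SD, set per screening campaign, cut at about 24% in these data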
IDE act = IDE (human) activation, cell-based; AID 493087; P14735; HEK cells, FAbeta-B cleavage, fluorescence polarization; 0% vehicle, 100% cell-free pure enzyme wells; 340,000 tested, 0.073% active; activation, % at 5.96 µM;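 active means activation above the mean of all tested compounds plus 3 SD, set per screening campaign, cut at about 17% in these data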
HNF4A DNA FP = change in binding of human HNF4 alpha to DNA. activity change, % at 10 µM. AID 1224865. P41235. HNF4a-FITC DNA binding, fluorescence polarization, 1 h. 360,000 tested, 0.3% active; in the data active means activity change above about 30%, passing the limit was not always enough
Target sequence (P41235 whole entry, looked up): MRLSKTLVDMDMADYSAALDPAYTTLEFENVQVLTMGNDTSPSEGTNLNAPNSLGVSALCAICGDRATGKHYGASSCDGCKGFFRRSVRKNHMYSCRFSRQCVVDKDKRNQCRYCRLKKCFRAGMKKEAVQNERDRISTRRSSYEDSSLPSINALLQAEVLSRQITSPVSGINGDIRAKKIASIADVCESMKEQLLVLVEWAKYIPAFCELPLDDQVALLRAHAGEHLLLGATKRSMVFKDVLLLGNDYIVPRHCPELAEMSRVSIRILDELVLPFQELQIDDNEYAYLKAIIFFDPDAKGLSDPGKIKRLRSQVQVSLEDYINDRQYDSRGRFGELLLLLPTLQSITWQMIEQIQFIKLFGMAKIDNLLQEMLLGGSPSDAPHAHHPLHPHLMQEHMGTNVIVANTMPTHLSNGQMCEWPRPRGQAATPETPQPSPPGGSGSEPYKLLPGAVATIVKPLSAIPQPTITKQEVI
Hits are given with their value; - = inactive; . = no result shown.

SMILES	IDE inh	CSN inh	TPT1 inh	IDE act	HNF4A DNA FP
O=C(NC(=S)Nc1ccc(S(=O)(=O)Nc2nccs2)cc1)c1ccc(Br)o1	-	-	-	-	-
O=C(Cn1c(=O)n(Cc2ccco2)c(=O)c2c3c(sc21)CCCCC3)c1ccccc1	-	38	-	-	-
Cc1ccc(S(=O)(=O)N2CCCCC2)cc1C(=O)NCCCN1CCOCC1	-	-	-	-	-
O=C(c1ccc(Cl)cc1)N1CCN(c2ccnc3cc(Cl)ccc23)CC1	.	-	.	-	-
O=C(Cn1sc2ccccc2c1=O)NC12CC3CC(CC(C3)C1)C2	58	-	-	-	-
O=S(=O)(c1ccc(Cl)cc1)N1CCc2ccccc21	-	54	-	-	93
CN(Cc1ccc(Cl)cc1)C(=O)c1ccc2ccccc2n1	-	-	-	-	-
CC[C@H](CO)Oc1cc(NCc2cccc(N)c2)c2ncn(C(C)C)c2c1	.	-	.	.	-
COc1ccccc1OCC(=O)/C=C1/N(C)c2ccccc2C1(C)C	-	-	-	-	-
N=C(N)c1ccc(Cl)cc1	-	-	-	-	-
O=C(NCCCCCCCN1CCCCCCC1)C(C1CCCCC1)C1CCCCC1	.	55	.	-	-
O=C1NC(=S)SC1=Cc1ccccn1	.	-	.	.	64
O=C(O)CN1C(=O)/C(=C\c2ccccc2OCc2ccccc2)SC1=S	.	-	.	.	-
CC(C)c1nc2sc3c(SCC(=O)NCc4ccco4)ncnc3c2c2c1CCC2	-	46	-	-	-
O=C(CSc1nc2c([nH]c3ccccc32)c(=O)n1-c1cccc(Cl)c1)N1CCOCC1	-	80	-	-	-
CC(=O)Nc1nc(C)c(Oc2ccccc2)c(=O)[nH]1	-	-	-	-	-
CCN(CC(=O)NCc1ccc(Cl)cc1)C(=O)C1CCN(S(=O)(=O)c2ccc(OC)c(OC)c2)CC1	-	-	-	-	-
O=S(=O)(c1cccc(F)c1)N1CCN(c2nc(-c3cccnc3)nc3ccccc23)CC1	-	-	.	-	-
CC1(C(=O)Nc2cccc(-n3cnnn3)c2)Cc2ccccc2C(=O)O1 (stereo not drawn)	-	101	.	-	-
C=CC(=O)Nc1cccc(Nc2nc(N[C@H]3CC[C@H](N(C)C)CC3)nc3c2ncn3C(C)C)c1	.	112	.	-	-
COc1ccccc1C(=O)NNC(=O)c1ccc(Br)o1	-	-	-	-	-
O=S(=O)(c1ccc(F)cc1)N1CCc2ccccc21	-	48	-	-	76
CCCCCCCC/C=C\CCCCCCCC(=O)O	-	-	-	-	-
CC(NC(=O)/C(C#N)=C1\N=C(NC(=O)c2cccs2)c2ccccc21)c1ccccc1 (stereo not drawn)	-	-	-	-	55
CC(=O)Nc1cccc(OCC(O)Cn2cnc3ccccc32)c1 (stereo not drawn)	-	58	-	-	-
SMILES	IDE inh	CSN inh	TPT1 inh	IDE act	HNF4A DNA FP
N=c1n(Cc2ccccc2)c2ccccc2n1CC(O)COc1ccc(Cl)cc1Cl (stereo not drawn)	.	-	.	20	-
O=S(=O)(c1ccc(Cl)cc1)N1CCCc2ccccc21	-	-	-	-	-
O=C(O)CCCN1C(=O)/C(=C\c2ccccc2OCc2ccccc2)SC1=S	-	-	-	-	51
CC(=O)OCCn1c(C)[n+](CCOC(C)=O)c2cc(Cl)c(Cl)cc21	-	-	-	-	-
O=C1/C(=C/c2cccnc2)Sc2ccccc21	-	-	-	-	-
COc1ccc(C=O)c2[nH]c3c(Cl)ncnc3c12	.	-	.	-	-
Cc1ccc(S(=O)(=O)NCC(=O)OCC(=O)Nc2ccccc2OC(F)F)cc1	-	-	-	-	-
COC(=O)C[C@H]1C=C[C@@H](NC(=O)C2CC2)[C@@H](CO)O1	.	-	.	.	-
Cc1cccc(C)c1-n1nnnc1C1c2ccccc2C(=O)N1C1CC1 (stereo not drawn)	.	-	.	.	-
CCOC(=O)C(=CNc1ccc2c(c1)c1ccccc1n2CC)C(=O)OCC	-	-	-	-	36
C=CCN1C(=O)/C(=C2/Sc3ccccc3N2CC)SC1=S	-	-	-	-	-
CCC(=O)N1Cc2cc(C(=O)Nc3nccs3)nc(-c3cccc(-c4ccccc4OC)c3)c2[C@@H]1CCO	.	-	.	.	-
COC(=O)[C@@]12C[C@@H](CC(=O)NCc3ccc(OC)c(OC)c3)C(=O)N(Cc3ccc4c(c3)OCO4)C1=CCC(C)(C)C2	.	-	.	.	-
O=C1COc2ccc(C(=O)COC(=O)c3ccc(Cl)cc3[N+](=O)[O-])cc2N1	-	77	-	-	-
O=C(NCCN1CCOCC1)c1ccc(Cl)cc1	-	-	-	-	-
COc1cc(/C=C2\SC(=S)N(N3CCOCC3)C2=O)ccc1O	19	-	-	-	-
CC1(C)CC(c2nc(-c3ccccc3)cs2)CCS1 (stereo not drawn)	-	97	-	-	-
Cc1ccc(S(=O)(=O)N2CCOCC2)cc1C(=O)OCC(=O)NC1CC1	-	60	.	-	-
COc1ccc(OCC(=O)Nc2cc(-c3nn4c(C)nnc4s3)ccc2C)cc1	-	-	-	-	42
NNC(=O)COc1ccc(F)cc1	-	-	-	-	32
CCc1ccc2c(c1)C1(SC(NC(C)=O)=NN1C(C)=O)C(=O)N2CC (stereo not drawn)	-	56	-	-	-
CCOC(=O)CCn1nc(-c2ccc(Cl)cc2)cc1N	-	-	-	-	-
O=C(NCCCN1CCCCCC1)c1ccc(CS(=O)(=O)Cc2ccccc2F)o1	.	97	.	-	-
Cc1cccc(C)c1NC(=O)C(c1ccncc1)N1CCN(CCN(C)C)CC1 (stereo not drawn)	.	-	.	.	-
O=C(NNS(=O)(=O)c1ccc(Br)cc1)c1sccc1-n1cccc1	-	-	-	-	-
SMILES	IDE inh	CSN inh	TPT1 inh	IDE act	HNF4A DNA FP
O=C(NCc1ccccn1)[C@@H]1CCCN1C(=O)[C@@H]1CCCN1	.	-	.	.	-
CC(C)c1ccc(-n2cccc2/C=C2/C(=N)N3C=CSC3=NC2=O)cc1	-	-	-	-	51
CN(CC(=O)Nc1cccc(F)c1)C(=O)c1ccccc1Sc1ccccc1C#N	-	-	.	-	-
Cc1ccc(C)c(N2CCN(C(=S)Nc3ccc4nc(N5CCN(C)CC5)cc(C)c4c3)CC2)c1	-	-	-	22	-
Cc1cccc(C)c1NC(=O)C1(C)CSCC(=O)N1CCOc1ccccc1 (stereo not drawn)	.	-	.	.	-
CCCCCCC(C)n1cc(C(C)=O)c(=O)[nH]c1=O (stereo not drawn)	-	50	-	-	-
